Experimental data as given in ChEMBL document CHEMBL2424551, “Synthesis, in vitro evaluation and molecular modelling of naphthalimide analogue as anticancer agents” (2013).
Active and inactive are the calls of the source. The rule behind the calls is not given here.

Legend:
Format in all cases: functional
[1] = system: SK-MEL-5; assay: Growth inhibition of human SK-MEL-5 cells at 10 uM after 48 hrs by SRB assay; details: SK-MEL-5, 48 h, read-out: GI
Summary of the method: (§1)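 Cells grown in RPMI 1640 with 5% FBS and 2 mM L-glutamine, plated at 5000–40,000 cells/well by doubling time and preincubated 24 h (37 °C, 5% CO2); a time-zero plate is TCA-fixed. Single dose added, then 48 h incubation. Fixed with cold TCA, stained with 0.4% SRB, dye solubilized in 10 mM Tris base, absorbance at 515 nm; percent growth vs time-zero and untreated control.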

[2] = system: MOLT-4; assay: Growth inhibition of human MOLT4 cells at 10 uM after 48 hrs by SRB assay; details: for inhibition of growth at 10 µM: MOLT-4, 48 h, read-out: GI; summary of the method: as §1
[3] = system: COLO 205; assay: Growth inhibition of human COLO205 cells at 10 uM after 48 hrs by SRB assay; details: COLO 205, 48 h, read-out: GI; summary of the method: as §1
[4] = system: M14; assay: Growth inhibition of human M14 cells at 10 uM after 48 hrs by SRB assay; details: M14, 48 h, read-out: GI; summary of the method: as §1
[5] = system: SNB-75; assay: Growth inhibition of human SNB75 cells at 10 uM after 48 hrs by SRB assay; details: SNB-75, 48 h, read-out: GI
Summary of the method: (§2)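 NCI 60-cell-line screen with a single 10 µM dose. Cells are grown in RPMI 1640 with 5% FBS and 2 mM L-glutamine, plated at 5000–40,000 cells/well according to doubling time, and preincubated 24 h at 37 °C, 5% CO2; time-zero plates are TCA-fixed at that point. Drug exposure is 48 h. Adherent cells are fixed with cold TCA, stained with 0.4% SRB in 1% acetic acid and read at 515 nm. Percent growth is calculated relative to time-zero and untreated controls and reported as GI%.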

[6] = system: OVCAR-8; assay: Growth inhibition of human OVCAR8 cells at 10 uM after 48 hrs by SRB assay; details: OVCAR-8, 48 h, read-out: GI; summary of the method: as §1
[7] = system: NCI-H522; assay: Growth inhibition of human NCI-H522 cells at 10 uM after 48 hrs by SRB assay; details: NCI-H522, 48 h, read-out: GI; summary of the method: as §1
[8] = system: CAKI-1; assay: Growth inhibition of human Caki1 cells at 10 uM after 48 hrs by SRB assay; details: CAKI-1, 48 h, read-out: GI; summary of the method: as §1
[9] = system: KM12; assay: Growth inhibition of human KM12 cells at 10 uM after 48 hrs by SRB assay; details: KM12, 48 h, read-out: GI; summary of the method: as §1
[10] = system: SR; assay: Growth inhibition of human SR cells at 10 uM after 48 hrs by SRB assay; details: read-out: GI; summary of the method: as §2
[11] = system: SW-620; assay: Growth inhibition of human SW620 cells at 10 uM after 48 hrs by SRB assay; details: SW-620, 48 h, read-out: GI; summary of the method: as §2
[12] = system: HT-29; assay: Growth inhibition of human HT-29 cells at 10 uM after 48 hrs by SRB assay; details: HT-29, 48 h, read-out: GI; summary of the method: as §1
[13] = Growth inhibition of human HCC2998 cells at 10 uM after 48 hrs by SRB assay; details: HCC 2998, 48 h, read-out: GI; summary of the method: as §1
[14] = system: SF-539; assay: Growth inhibition of human SF539 cells at 10 uM after 48 hrs by SRB assay; details: for inhibition of growth at 10 µM: SF-539, 48 h, read-out: GI; summary of the method: as §1
[15] = system: HOP-92; assay: Growth inhibition of human HOP92 cells at 10 uM after 48 hrs by SRB assay; details: HOP-92, 48 h, read-out: GI; summary of the method: as §1
[16] = system: 786-0; assay: Growth inhibition of human 786-0 cells at 10 uM after 48 hrs by SRB assay; details: 786-0, 48 h, read-out: GI; summary of the method: as §1
[17] = system: SN12C; assay: Growth inhibition of human SN12C cells at 10 uM after 48 hrs by SRB assay; details: read-out: GI; summary of the method: as §2
[18] = system: OVCAR-3; assay: Growth inhibition of human OVCAR3 cells at 10 uM after 48 hrs by SRB assay; details: OVCAR-3, 48 h, read-out: GI; summary of the method: as §1
[19] = system: LOX IMVI; assay: Growth inhibition of human LOXIMVI cells at 10 uM after 48 hrs by SRB assay; details: read-out: GI; summary of the method: as §1
[20] = system: U-251; assay: Growth inhibition of human U251 cells at 10 uM after 48 hrs by SRB assay; details: U-251, 48 h, read-out: GI; summary of the method: as §2
[21] = system: K562; assay: Growth inhibition of human K562 cells at 10 uM after 48 hrs by SRB assay; details: K562, 48 h, read-out: GI; summary of the method: as §1
[22] = system: A549; assay: Growth inhibition of human A549 cells at 10 uM after 48 hrs by SRB assay; details: A549, 48 h, read-out: GI; summary of the method: as §1
[23] = system: Hs-578T; assay: Growth inhibition of human Hs578T cells at 10 uM after 48 hrs by SRB assay; details: for inhibition of growth at 10 µM: read-out: GI; summary of the method: as §1
[24] = system: MDA-MB-231; assay: Growth inhibition of human MDA-MB-231 cells at 10 uM after 48 hrs by SRB assay; details: MDA-MB-231, 48 h, read-out: GI; summary of the method: as §1
[25] = system: Malme-3M; assay: Growth inhibition of human MALME-3M cells at 10 uM after 48 hrs by SRB assay; details: read-out: GI; summary of the method: as §1
[26] = system: NCI-H23; assay: Growth inhibition of human NCI-H23 cells at 10 uM after 48 hrs by SRB assay; details: NCI-H23, 48 h, read-out: GI; summary of the method: as §1
[27] = system: CCRF-CEM; assay: Growth inhibition of human CCRF-CEM cells at 10 uM after 48 hrs by SRB assay; details: read-out: GI; summary of the method: as §1
[28] = system: SF-295; assay: Growth inhibition of human SF295 cells at 10 uM after 48 hrs by SRB assay; details: SF-295, 48 h, read-out: GI; summary of the method: as §1
[29] = system: SK-MEL-2; assay: Growth inhibition of human SK-MEL-2 cells at 10 uM after 48 hrs by SRB assay; details: SK-MEL-2, 48 h, read-out: GI; summary of the method: as §1
[30] = system: SK-OV-3; assay: Growth inhibition of human SKOV3 cells at 10 uM after 48 hrs by SRB assay; details: SK-OV-3, 48 h, read-out: GI; summary of the method: as §2
[31] = system: IGROV-1; assay: Growth inhibition of human IGROV1 cells at 10 uM after 48 hrs by SRB assay; details: IGROV-1, 48 h, read-out: GI; summary of the method: as §1
[32] = system: NCI-H226; assay: Growth inhibition of human NCI-H226 cells at 10 uM after 48 hrs by SRB assay; details: NCI-H226, 48 h, read-out: GI; summary of the method: as §1
[33] = system: UACC-257; assay: Growth inhibition of human UACC257 cells at 10 uM after 48 hrs by SRB assay; details: UACC-257, 48 h, read-out: GI; summary of the method: as §2
[34] = system: HOP-62; assay: Growth inhibition of human HOP62 cells at 10 uM after 48 hrs by SRB assay; details: HOP-62, 48 h, read-out: GI; summary of the method: as §1
[35] = system: ACHN; assay: Growth inhibition of human ACHN cells at 10 uM after 48 hrs by SRB assay; details: read-out: GI; summary of the method: as §1
[36] = system: OVCAR-5; assay: Growth inhibition of human OVCAR5 cells at 10 uM after 48 hrs by SRB assay; details: OVCAR-5, 48 h, read-out: GI; summary of the method: as §1

| Structure (SMILES) | inhibition of growth at 10 µM [1] | inhibition of growth at 10 µM [3] | inhibition of growth at 10 µM [5] | inhibition of growth at 10 µM [7] | inhibition of growth at 10 µM [8] | inhibition of growth at 10 µM [9] | inhibition of growth at 10 µM [10] | inhibition of growth at 10 µM [11] | inhibition of growth at 10 µM [12] | inhibition of growth at 10 µM [15] | inhibition of growth at 10 µM [16] | inhibition of growth at 10 µM [17] | inhibition of growth at 10 µM [18] | inhibition of growth at 10 µM [19] | inhibition of growth at 10 µM [20] | inhibition of growth at 10 µM [21] | inhibition of growth at 10 µM [22] | inhibition of growth at 10 µM [24] | inhibition of growth at 10 µM [25] | inhibition of growth at 10 µM [26] | other results |
| --- | --- | --- | --- | --- | --- | --- | --- | --- | --- | --- | --- | --- | --- | --- | --- | --- | --- | --- | --- | --- | --- |
| Nc1ccc(Sc2ccc3c4c2cccc4c(=O)n2c4ccccc4nc32)cc1 | 60.6% | 49.2% | 56.3% | 40% | 94.1% | 26.4% | 83.9% | 53.8% | 33.3% | 71.3% | 62.7% | 80.8% | 22.2% | 70.8% | 60.1% | 39.7% | 79.4% | 45.6% | 66% | 62.5% | growth inhibition (GI) [2]: Active; inhibition of growth at 10 µM [4]: 54.6%; inhibition of growth at 10 µM [6]: 50%; inhibition of growth at 10 µM [13]: < 20%; inhibition of growth at 10 µM [14]: 51.5%; inhibition of growth at 10 µM [23]: 40.4%; inhibition of growth at 10 µM [27]: 55.1%; inhibition of growth at 10 µM [28]: 88%; inhibition of growth at 10 µM [29]: < 20%; inhibition of growth at 10 µM [30]: 46.1%; inhibition of growth at 10 µM [31]: 65.5%; inhibition of growth at 10 µM [32]: 59.4%; inhibition of growth at 10 µM [33]: 29%; inhibition of growth at 10 µM [34]: 48.8%; inhibition of growth at 10 µM [35]: 77.9%; inhibition of growth at 10 µM [36]: < 20% |
| O=c1c2cccc3c(N4CCOCC4)ccc(c32)c2nc3ccccc3n12 | 26.6% | < 20% | 20.9% | < 20% | 30.4% | 21.9% | < 20% | < 20% | < 20% | 40.8% | < 20% | < 20% | < 20% | < 20% | < 20% | < 20% | < 20% | < 20% | < 20% | 23.1% | inhibition of growth at 10 µM [2]: < 20%; inhibition of growth at 10 µM [4]: < 20%; inhibition of growth at 10 µM [6]: < 20%; inhibition of growth at 10 µM [13]: 26.8%; inhibition of growth at 10 µM [14]: < 20%; inhibition of growth at 10 µM [23]: 59.8%; inhibition of growth at 10 µM [27]: < 20%; inhibition of growth at 10 µM [28]: < 20%; inhibition of growth at 10 µM [29]: < 20%; inhibition of growth at 10 µM [30]: < 20%; inhibition of growth at 10 µM [31]: 41.7%; inhibition of growth at 10 µM [32]: < 20%; inhibition of growth at 10 µM [33]: < 20%; inhibition of growth at 10 µM [34]: < 20%; inhibition of growth at 10 µM [35]: < 20%; inhibition of growth at 10 µM [36]: < 20% |
| O=c1[nH]cc(F)c(=O)[nH]1 [FLUOROURACIL] | 33.7% | 40.2% | 65.9% | 58% | 39.4% | 40.7% | 24.8% | 50.1% | 27.1% | 50.6% | 48.7% | 54% | 47.4% | 30.4% | 50.3% | 42.3% | 34.2% | 78.1% | 58.2% | 39% | inhibition of growth at 10 µM [2]: 43.1%; growth inhibition (GI) [14]: Active; growth inhibition (GI) [23]: Active; inhibition of growth at 10 µM [27]: 57.1%; inhibition of growth at 10 µM [28]: 69.1%; inhibition of growth at 10 µM [29]: 95.5%; inhibition of growth at 10 µM [30]: 77.5%; inhibition of growth at 10 µM [31]: 51.2%; inhibition of growth at 10 µM [32]: 69.5%; inhibition of growth at 10 µM [33]: 19.5%; inhibition of growth at 10 µM [34]: 47.8%; inhibition of growth at 10 µM [35]: 39.3%; inhibition of growth at 10 µM [36]: 44.3% |
